Experimental data of several laboratories.
Lines come from different studies, so protocols differ.
Organism: Bacillus subtilis
Read-out: microbial growth

CC1=NN(CNc2ccc(C(=O)O)cc2)C(=O)C1=NNn1c(-c2ccccc2)nc2ccccc2c1=O — MIC (broth dilution; 24 h): 50.5 µM
O=C(O)c1ccc(-n2cc(/C=N/Nc3cccc(Cl)c3)c(-c3cccc(F)c3)n2)cc1 — MIC (ATCC6623): 12.5 µg/mL
CCCCCC[P+](/C=C(/c1ccccc1)c1cc(Cl)ccc1OC)(CCCCCC)CCCCCC — MIC (21 h): 2 µM
c1ccc(NCc2ccc(Oc3ccccn3)cc2)cc1 — MIC: 1.6 µg/mL
Cc1cc(/C=C2\Sc3ccccc3N2CCCN2CCC(C)CC2)c2ccccc2[n+]1C.[I-] — MIC (broth dilution; 168): 1 µg/mL
CC1=NN(CNc2ccccc2[N+](=O)[O-])C(=O)C1=NNn1c(-c2ccccc2)nc2ccccc2c1=O — MIC (broth dilution; 24 h): 50.4 µM
O=C1NC(=S)N/C1=C\c1ccc(-c2ccc(N(c3ccccc3)c3ccccc3)cc2)c2ccccc12 — MIC (broth dilution; ATCC6633): > 1000 µg/mL
CO[C@H]1/C=C/O[C@@]2(C)Oc3c(C)c(O)c4c(O)c(c(/C=N/N5CCN(C)CC5)c(O)c4c3C2=O)NC(=O)/C(C)=C\C=C\[C@H](C)[C@H](O)[C@@H](C)[C@@H](O)[C@@H](C)[C@H](OC(C)=O)[C@@H]1C — MIC (broth dilution; 168): 4 µg/mL
CCCCCCCC[P+](/C=C(/c1ccccc1)c1cc(Cl)ccc1O)(CCCCCCCC)CCCCCCCC — MIC (21 h): > 80 µM
C/C=C(\C)c1cc(OC(=O)c2c(O)c(C)c(O)c(Cl)c2/C(C)=C/C)c(C)c(O)c1C(=O)O — MIC (broth dilution; BS01): 32 µg/mL
CC1(C)CCC(C)(C)c2cc(C(=O)Nc3ccc(C(=O)O)cc3)ccc21 — MIC (broth dilution; 24 h): 50 to 100 µM
O=C(O)c1ccc(-n2cc(/C=N/Nc3c(F)c(F)c(F)c(F)c3F)c(-c3cccc(F)c3)n2)cc1 — MIC (ATCC6623): 6.25 µg/mL
CNC(=O)c1cc(Oc2ccc(NC(=O)Nc3ccc(Cl)c(C(F)(F)F)c3)cc2)ccn1 — MIC (168): 5 µM
C[n+]1c(/C=C/c2ccc(O)cc2)cc(/C=C2\Sc3ccccc3N2CCCN2CCCC2)c2ccccc21.[I-] — MIC (broth dilution; 168): 16 µg/mL
Clc1cccc(NCc2ccc(Oc3ccccn3)cc2)c1 — MIC: 1.8 µg/mL
CN[C@H](CC(C)C)C(=O)N[C@H]1C(=O)N[C@@H](CC(N)=O)C(=O)N[C@H]2C(=O)N[C@H]3C(=O)N[C@H](C(=O)N[C@H](C(=O)O)c4cc(O)cc(O)c4-c4cc3ccc4O)[C@H](O)c3ccc(c(Cl)c3)Oc3cc2cc(c3O[C@@H]2O[C@H](CO)[C@@H](O)[C@H](O)[C@H]2O[C@H]2C[C@](C)(N)[C@H](O)[C@H](C)O2)Oc2ccc(cc2Cl)[C@H]1O — MIC (broth dilution; ATCC6633): 0.24 µg/mL
O=C(O)c1ccc(-n2cc(/C=N/Nc3cccc(Br)c3)c(-c3cccc(F)c3)n2)cc1 — MIC (ATCC6623): 12.5 µg/mL
O=C1NC(=S)S/C1=C\c1ccc(-c2ccc(N(c3ccccc3)c3ccccc3)cc2)c2ccccc12 — MIC (broth dilution; ATCC6633): 1000 µg/mL
O=C(O)c1ccc(-n2cc(/C=N/N(Cc3ccccc3)c3ccccc3)c(-c3cccc(F)c3)n2)cc1 — MIC (ATCC6623): 1.56 µg/mL
